Experimental data: publication PMC3752840 (Journal of the American Chemical Society, 2013)
“And” between values parts separate entries of the source, which are not always exact repeats. Equal entries are not always repeated. Square brackets hold non-standard residues; d marks the D form. Peptide text beside a SMILES is read from it. * marks the point of attachment. Heptanoyl = CCCCCCC(=O)*; Octanoyl = CCCCCCCC(=O)*

Assays:
human calpain-I = biological target: T1, human calpain-I (Homo sapiens, UniProt P07384); assay: Calpain IC50, Suc-LLVY-AMC fluorescence assay; assay type: biochemical
T1 sequence (P07384 1-714): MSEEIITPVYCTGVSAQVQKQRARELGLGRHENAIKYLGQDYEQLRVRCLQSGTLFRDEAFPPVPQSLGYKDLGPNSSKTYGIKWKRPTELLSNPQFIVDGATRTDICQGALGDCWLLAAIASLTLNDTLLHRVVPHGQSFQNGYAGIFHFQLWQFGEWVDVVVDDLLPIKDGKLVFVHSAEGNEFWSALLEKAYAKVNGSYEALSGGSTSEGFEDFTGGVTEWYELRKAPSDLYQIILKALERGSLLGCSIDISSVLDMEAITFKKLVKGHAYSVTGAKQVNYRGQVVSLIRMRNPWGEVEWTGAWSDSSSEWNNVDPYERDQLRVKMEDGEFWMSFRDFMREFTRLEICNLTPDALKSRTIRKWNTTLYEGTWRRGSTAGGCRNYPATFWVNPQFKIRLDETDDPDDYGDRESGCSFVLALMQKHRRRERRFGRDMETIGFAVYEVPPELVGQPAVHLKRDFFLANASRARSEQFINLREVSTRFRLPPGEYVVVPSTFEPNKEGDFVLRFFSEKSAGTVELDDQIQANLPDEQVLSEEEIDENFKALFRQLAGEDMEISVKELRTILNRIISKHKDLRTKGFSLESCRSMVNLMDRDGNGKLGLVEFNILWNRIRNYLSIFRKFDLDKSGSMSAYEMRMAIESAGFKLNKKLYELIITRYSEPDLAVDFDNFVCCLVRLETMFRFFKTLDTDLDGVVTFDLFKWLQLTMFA
T1 sequence (P04632 1-268 partner): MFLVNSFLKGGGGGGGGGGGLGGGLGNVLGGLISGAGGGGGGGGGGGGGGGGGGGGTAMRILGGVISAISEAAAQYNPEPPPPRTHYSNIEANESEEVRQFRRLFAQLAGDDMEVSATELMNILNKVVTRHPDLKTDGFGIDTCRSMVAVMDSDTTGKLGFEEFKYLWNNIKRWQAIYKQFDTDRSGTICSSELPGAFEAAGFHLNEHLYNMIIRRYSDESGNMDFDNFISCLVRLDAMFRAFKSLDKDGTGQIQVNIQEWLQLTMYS

[1] = biological target: human 20S proteasome, chymotrypsin-like activity (Homo sapiens, UniProt P28074); assay: Proteasome inhibition assay, chymotrypsin-like activity; assay type: biochemical
Summary of the method: (§1)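 Human 20S proteasome (1 nM) in 10 mM Tris-HCl, 0.035% SDS, pH 7.4, preincubated with test compound for 15 min at RT. Fluorogenic substrate then added at 5 µM: Suc-LLVY-AMC for chymotrypsin-like activity, Z-LLE-AMC for caspase-like activity. Fluorescence read at 380/460 nm; IC50 calculated from initial rates.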

[2] = biological target: human 20S proteasome, caspase-like activity (Homo sapiens, UniProt P28072); assay: Proteasome inhibition assay, caspase-like activity; assay type: biochemical
Summary of the method: as §1

[3] = tested on: FR4 multiple myeloma cell line; assay type: cell-based, human; details: 72 h
papain = biological target: T2, papain (Carica papaya, UniProt P00784); assay: biochemical
T2 sequence (P00784 134-345): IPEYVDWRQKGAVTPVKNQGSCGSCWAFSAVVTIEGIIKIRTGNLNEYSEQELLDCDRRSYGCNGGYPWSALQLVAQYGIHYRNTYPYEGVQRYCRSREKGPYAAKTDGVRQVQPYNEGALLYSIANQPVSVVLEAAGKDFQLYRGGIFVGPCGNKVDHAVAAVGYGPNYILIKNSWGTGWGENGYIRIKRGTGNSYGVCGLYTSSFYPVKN

[4] = tested on: U-937 histiocytic lymphoma cell line; assay type: cell-based, human; details: 72 h
[5] = tested on: MM.M1S multiple myeloma cell line; assay type: cell-based, human; details: 72 h, CellTiter-Glo; compound 3 no inhibition up to 80 µM
human 20S proteasome = human 20S proteasome (Homo sapiens, UniProt P28072+P28074); assay: Proteasome inhibition assay; assay type: biochemical; details: two proteasome activities, which is which not stated
[6] = CellTiter-Glo, compound 3 no inhibition up to 80 µM

`CCCCCCC(=O)N[C@H](C(=O)N[C@@H](CCC(N)=O)C(=O)N[C@H](C(=O)N[C@H](CCC(N)=O)C(=O)N[C@H](C(=O)N[C@H](C=O)Cc1ccccc1)[C@@H](C)CC)[C@@H](C)CC)[C@@H](C)CC` [Compound 2] (Heptanoyl-IQI[dQ]IF-aldehyde; N-terminus assumed) gave an IC50 (human calpain-I) of 2.7 ± 0.4 µM, an IC50 [1] of 3.3 ± 0.3 µM and an IC50 [2] of 2.3 ± 0.7 µM. For the same compound, the IC50 [3] was 30 ± 10 µM and the IC50 (papain) was 0.35 ± 0.03 µM.
`CCCCCCCC(=O)N[C@H](C(=O)N[C@@H](CCC(N)=O)C(=O)N[C@H](C(=O)N[C@H](CCC(N)=O)C(=O)N[C@H](C(=O)N[C@H](C=O)Cc1ccccc1)C(C)C)[C@@H](C)CC)[C@@H](C)CC` [Compound 1] (Octanoyl-IQI[dQ]VF-aldehyde; N-terminus assumed) was tested, and the IC50 (human calpain-I) was 2.9 ± 0.3 µM, the IC50 [1] was 4.9 ± 0.3 µM and the IC50 [2] was 2.3 ± 0.2 µM. The IC50 [4] was 13 ± 1 µM and the IC50 (papain) was 0.16 ± 0.04 µM.
With `CC[C@H](C)[C@H](N)C(=O)N[C@@H](CCC(N)=O)C(=O)N[C@H](C(=O)N[C@H](CCC(N)=O)C(=O)N[C@H](C(=O)N[C@H](C=O)Cc1ccccc1)C(C)C)[C@@H](C)CC` [Compound 3] (H-IQI[dQ]VF-aldehyde) the IC50 (human calpain-I) was 1.8 ± 0.3 µM, the IC50 [1] was 0.43 ± 0.08 µM and the IC50 [2] was 0.33 ± 0.07 µM. The “IC50 cell line MM.M1S” value [5] was “No inhibition”, the “IC50 cell line FR4” value [3, 6] was “No inhibition” and the “IC50 cell line U-937” value [4, 6] was “No inhibition”. The “fold higher potency against the proteasome than 1 and 2” value (human 20S proteasome) was 6 fold and 10 fold and the IC50 (papain) was 0.07 ± 0.01 µM.
